These results are taken from PubChem BioAssay.

Molecules are shown by their SMILES. This is one part of the list. A number with no mark means an inactive call. The source made the active and inactive calls.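 Rule for the calls, unless noted: active = mean inhibition over three repeats above a set limit taken from the earlier primary screen (cut at about 37% in these data); inactive = the rest.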

(Lyso)-N-acylphosphatidylethanolamine lipase (Mus musculus), sequence (Q8VD66 whole entry, looked up): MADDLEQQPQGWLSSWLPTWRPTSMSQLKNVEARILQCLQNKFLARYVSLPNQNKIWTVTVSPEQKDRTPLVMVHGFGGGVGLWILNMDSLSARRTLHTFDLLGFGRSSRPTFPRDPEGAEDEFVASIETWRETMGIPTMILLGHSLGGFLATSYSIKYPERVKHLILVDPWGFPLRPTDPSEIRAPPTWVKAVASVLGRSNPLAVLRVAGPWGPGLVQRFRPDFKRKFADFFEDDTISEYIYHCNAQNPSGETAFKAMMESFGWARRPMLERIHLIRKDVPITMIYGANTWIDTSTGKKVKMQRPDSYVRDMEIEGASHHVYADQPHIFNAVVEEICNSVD

The first assay addresses Serine protease HTRA1 (Homo sapiens) (UniProt Q92743). The assay is described as follows: HTRA1 protease inhibitors, retest, confirmation, biochemical, fluorescence polarization (AID 540248).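 Note: 0% = HTRA1 with DMSO and 100% = wells lacking HTRA1; inhibitors block probe binding so polarization drops and inhibition rises.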 The following applies: recombinant HTRA1, FP-rhodamine activity-based probe, at 5.96 µM, active compounds read high. (Polarisation of emitted light reports the rotation of a fluorescent probe.)
As to `Clc1ccccc1CSc1nnc(-c2ccco2)c(-c2ccco2)n1`, the inhibition – broadly, the drop in the measured response relative to a control, in per cent – is 2.03%.

For the compound `Cc1ccc(NS(=O)(=O)c2ccc(N/N=C/c3ccccc3OCC(=O)O)c([N+](=O)[O-])c2)c(C)c1`, the inhibition was 50.2% (active).

As to `O=C(N/N=C/c1sc(N2CCCCC2)nc1-c1cccs1)c1cccnc1`, the inhibition is 58.4% (active). For the compound `COc1ccc(NS(=O)(=O)c2cc(NC(=O)CC(=O)c3ccc([N+](=O)[O-])cc3)ccc2C)cc1`, the inhibition was 28.7%.

For the compound `O=[N+]([O-])c1cc(Cl)cc(/C=N/NC(=S)Nc2cc(S(=O)(=O)N3CCOCC3)ccc2Cl)c1O`, the inhibition was 125% (active).

System in the next assay: not listed separately
The assay can be described thus: compounds interfering with TAMRA-BSA probe, counter-screen for TCR-CD3 interaction inhibitor project, biochemical, fluorescence, TAMRA-labeled BSA (AID 652035; in the data active = inhibition above about 23%;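 note: 0% = buffer low control and 100% = reference high control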). The following applies: TAMRA-labeled BSA probe fluorescence counterscreen; at 9.4 µM; active compounds read high. On the technique in general: Counterscreens check selectivity or assay interference.
`COCCOC(=O)c1sc(=S)n(CCOC)c1N`: the inhibition was 42.3% (active). With `CN(NC(=O)c1ccccc1F)c1nc(C(F)(F)F)nc2ccccc12`, the inhibition is 4.94%. As for `O=[N+]([O-])c1cc(Cl)cc(/C=N/NC(=S)Nc2cc(S(=O)(=O)N3CCOCC3)ccc2Cl)c1O`, the inhibition is -14.9%. `COCCNC(=O)Nc1ccc2nc(-c3ccco3)c(-c3ccco3)nc2c1`: the inhibition is -14.8%.

For a further assay, the system named is T-cell receptor (TCR)-CD3 interaction, human. The assay can be described thus: TCR-CD3 interaction inhibitors, retest, confirmation, biochemical, fluorescence, TAMRA-labeled TCR probe (AID 652036; in the data active = inhibition above about 19%). Conditions: TAMRA-labeled TCR probe fluorescence binding assay; at 9.4 µM; active compounds read high.
Take `COCCOC(=O)c1sc(=S)n(CCOC)c1N`: the inhibition is 33.1% (active). For the compound `CN(NC(=O)c1ccccc1F)c1nc(C(F)(F)F)nc2ccccc12`, the inhibition was 2.71%.

As for `O=[N+]([O-])c1cc(Cl)cc(/C=N/NC(=S)Nc2cc(S(=O)(=O)N3CCOCC3)ccc2Cl)c1O`, the inhibition was 38.1% (active). Take `COCCNC(=O)Nc1ccc2nc(-c3ccco3)c(-c3ccco3)nc2c1`: the inhibition was 41.6% (active).

Another assay addresses (Lyso)-N-acylphosphatidylethanolamine lipase (Mus musculus) (UniProt Q8VD66). The assay can be described thus: ABHD4 inhibitors, retest, confirmation, biochemical, fluorescence polarization, mouse (AID 720658;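 active = mean inhibition across replicates above the hit cutoff set in the primary screen, cut at about 30% in these data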;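 note: 0% = wild-type ABHD4 with DMSO and 100% = catalytically dead S159A mutant with DMSO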). Conditions: purified mABHD4, FP-Rh probe fluorescence polarization; at 8.92 µM; active compounds read high. An outline of the steps:
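Material: Wild-type mouse ABHD4 | Compound: Single nominal compound dose 8.92 µM, 0.89% DMSO final | Measured by: Fluorescence polarization, excitation 525 nm, emission 598 nm | Incubation: 45 min compound pretreatment plus 60 min FP-Rh labeling, 25 °C | Measure: Percent inhibition scaled between wild-type DMSO and S159A mutant wells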
In the case of `Clc1ccccc1CSc1nnc(-c2ccco2)c(-c2ccco2)n1`, the inhibition was 27.6%. Consider `COCCOC(=O)c1sc(=S)n(CCOC)c1N`, for which the inhibition was 47.4% (active). Take `O=[N+]([O-])c1cc(Cl)cc(/C=N/NC(=S)Nc2cc(S(=O)(=O)N3CCOCC3)ccc2Cl)c1O`: the inhibition was 77.1% (active). With `O=C(NNc1c2ccccc2nc2ccccc12)c1cc2ccccc2cc1O`, the inhibition was 41% (active).
